According to ChEMBL document CHEMBL4118104, “Design, Synthesis, and Evaluation of Orally Bioavailable Quinoline-Indole Derivatives as Innovative Multitarget-Directed Ligands: Promotion of Cell Proliferation in the Adult Murine Hippocampus for the Treatment of Alzheimer's Disease” (J Med Chem, 2018):

How the values were obtained:
[1] = test system: Mus musculus; assay: Toxicity in C57BL/6 mouse assessed as abnormal behavior at 677 to 2000 mg/kg, ig measured continuously during first 4 hrs, intermittently for following 24 hrs and occasionally thereafter for 14 consecutive days; format: organism-based; conditions: in vivo, po
Summary of the method: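 Adult C57BL/6 mice, 12 weeks old, given single intragastric doses of 0, 677, 1333 or 2000 mg/kg (n = 6 per dose, 3 male and 3 female). Abnormal behaviour and deaths observed continuously for the first 4 h, intermittently over the next 24 h, then occasionally for 14 days to catch delayed effects.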

[2] = test system: Mus musculus; assay: Toxicity in C57BL/6 mouse assessed as histological abnormalities of heart at 2000 mg/kg, ig after 14 consecutive days by hematoxylin/eosin dye-based microscopic analysis; format: organism-based; conditions: in vivo, po
Summary of the method: (§1)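 Adult C57BL/6 mice, 12 weeks old, single intragastric doses of 0, 677, 1333 or 2000 mg/kg (n = 6 per dose, 3 male/3 female); behaviour and mortality observed over 14 days; liver, heart, lung and brain examined by HE staining at 2000 mg/kg.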

[3] = test system: Mus musculus; assay: Toxicity in C57BL/6 mouse assessed as histological abnormalities of liver at 2000 mg/kg, ig after 14 consecutive days by hematoxylin/eosin dye-based microscopic analysis; format: organism-based; conditions: in vivo, po, 336 h; summary of the method: as §1
[4] = test system: Mus musculus; assay: Toxicity in C57BL/6 mouse assessed as macroscopic abnormalities of kidney at 677 to 2000 mg/kg, ig after 14 consecutive days; format: organism-based; conditions: in vivo, po
[5] = test system: Mus musculus; assay: Induction of cell proliferation in C57BL/6 mouse hippocampal neurons in CA2 region assessed as BrdU-incorporation at 0.5 uL/hr, icv for 7 days by immunohistochemical analysis (reference value: 2.4%); format: functional
[6] = test system: Mus musculus; assay: Induction of cell proliferation in C57BL/6 mouse hippocampal neurons in CA3 region assessed as BrdU-incorporation at 0.5 uL/hr, icv for 7 days by immunohistochemical analysis (reference value: 1.4%); format: functional
[7] = test system: Mus musculus; assay: Induction of cell proliferation in C57BL/6 mouse hippocampal neurons in DG region assessed as BrdU-incorporation at 30 mg/kg, po administered via gavage for 7 days by immunohistochemical analysis (reference value: 2.2%); format: functional
Summary of the method: (§2)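 C57BL/6 mice, 12 weeks old, n = 6, individually housed beforehand without wheels. Compound gavaged 30 mg/kg/day for 7 days with daily IP BrdU 50 mg/kg; BrdU+ cells counted by immunohistochemistry per hippocampal volume; two-way ANOVA.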

[8] = test system: Mus musculus; assay: Induction of cell proliferation in C57BL/6 mouse hippocampal neurons in CA2 region assessed as BrdU-incorporation at 30 mg/kg, po administered via gavage for 7 days by immunohistochemical analysis (reference value: 2.4%); format: functional; summary of the method: as §2
[9] = test system: Mus musculus; assay: Toxicity in double APP/PS1 transgenic Alzheimer's disease mouse model assessed as diarrhea at 30 mg/kg/day, po for 80 days; format: organism-based; conditions: in vivo, 1920 h
Summary of the method: (§3)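 APP/PS1 double-transgenic mice, six months old, dosed by intragastric infusion at 30 mg/kg/day in 0.5% CMC-Na for 80 consecutive days (n = 10). Vehicle mice and wild-type C57BL/6 mice received blank 0.5% CMC-Na. Body weight tracked daily; diarrhoea, emesis-like behaviour and mortality monitored. At sacrifice, brain, subcutaneous layer, stomach, intestines, heart, lung, liver, spleen, kidneys and other organs examined for expansion or carcinogenicity.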

[10] = test system: Mus musculus; assay: Cognition enhancement activity in double APP/PS1 transgenic Alzheimer's disease mouse model assessed as swimming path length in virtual platform at 30 mg/kg/day, po for 80 days by Morris water maze test (reference value: 9.1 +/- 2.8 cm); format: functional
Summary of the method: (§4)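 APP/PS1 mice, six months old, gavaged 30 mg/kg/day in 0.5% CMC-Na for 80 days. Probe trial was a single 90 s free swim with the platform absent; effective region is twice the platform diameter. n = 10, mean ± SD, two-way ANOVA.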

[11] = test system: Mus musculus; assay: Cognition enhancement activity in double APP/PS1 transgenic Alzheimer's disease mouse model assessed as swimming path length in effective region at 30 mg/kg/day, po for 80 days by Morris water maze test (reference value: 44.2 +/- 4.9 cm); format: functional; summary of the method: as §4
[12] = test system: Mus musculus; assay: Cognition enhancement activity in double APP/PS1 transgenic Alzheimer's disease mouse model assessed as swimming path length in correct quadrant at 30 mg/kg/day, po for 80 days by Morris water maze test (reference value: 295.3 +/- 46.9 cm); format: functional; summary of the method: as §4
[13] = test system: Mus musculus; assay: Toxicity in double APP/PS1 transgenic Alzheimer's disease mouse model assessed as brain expansion at 30 mg/kg/day, po for 80 days; format: organism-based; conditions: in vivo, 1920 h; summary of the method: as §3
[14] = test system: Mus musculus; assay: Toxicity in double APP/PS1 transgenic Alzheimer's disease mouse model assessed as carcinogenicity in subcutaneous layer at 30 mg/kg/day, po for 80 days; format: organism-based; conditions: in vivo, 1920 h; summary of the method: as §3
[15] = test system: Mus musculus; assay: Toxicity in double APP/PS1 transgenic Alzheimer's disease mouse model assessed as carcinogenicity in intestine at 30 mg/kg/day, po for 80 days; format: organism-based; conditions: in vivo, 1920 h; summary of the method: as §3
[16] = test system: Mus musculus; assay: Toxicity in double APP/PS1 transgenic Alzheimer's disease mouse model assessed as carcinogenicity in lung at 30 mg/kg/day, po for 80 days; format: organism-based; conditions: in vivo, 1920 h; summary of the method: as §3
[17] = test system: Mus musculus; assay: Toxicity in double APP/PS1 transgenic Alzheimer's disease mouse model assessed as carcinogenicity in liver at 30 mg/kg/day, po for 80 days; format: organism-based; conditions: in vivo, 1920 h; summary of the method: as §3
[18] = test system: Mus musculus; assay: Toxicity in double APP/PS1 transgenic Alzheimer's disease mouse model assessed as carcinogenicity in spleen at 30 mg/kg/day, po for 80 days; format: organism-based; conditions: in vivo, 1920 h; summary of the method: as §3
[19] = test system: Mus musculus; assay: Toxicity in double APP/PS1 transgenic Alzheimer's disease mouse model assessed as carcinogenicity in kidneys at 30 mg/kg/day, po for 80 days; format: organism-based; conditions: in vivo, 1920 h; summary of the method: as §3
[20] = test system: Mus musculus; assay: Toxicity in C57BL/6 mouse assessed as macroscopic abnormalities of lung at 677 to 2000 mg/kg, ig after 14 consecutive days; format: organism-based; conditions: in vivo, po, 336 h
[21] = test system: Mus musculus; assay: Toxicity in C57BL/6 mouse assessed as macroscopic abnormalities of liver at 677 to 2000 mg/kg, ig after 14 consecutive days; format: organism-based; conditions: in vivo, po
[22] = Initial plasma concentration in Sprague-Dawley rat at 5 mg/kg, iv administered as single dose by LC-MS/MS analysis; format: ADME, organism-based
[23] = AUC (0 to t) in Sprague-Dawley rat at 5 mg/kg, iv administered as single dose by LC-MS/MS analysis; format: ADME, organism-based; conditions: in vivo
Summary of the method: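 SD rats given 5 mg/kg intravenously, n = 3; pharmacokinetic parameters derived from plasma concentrations.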

[24] = MRT (0 to t) in Sprague-Dawley rat at 5 mg/kg, iv administered as single dose by LC-MS/MS analysis; format: ADME, organism-based; conditions: in vivo
[25] = Half life in Sprague-Dawley rat at 30 mg/kg, po by LC-MS/MS analysis; format: ADME, organism-based; conditions: in vivo
[26] = MRT (0 to t) in Sprague-Dawley rat at 30 mg/kg, po by LC-MS/MS analysis; format: ADME, organism-based; conditions: in vivo
Summary of the method: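 SD rats given a single oral gavage dose of 30 mg/kg, n = 3; plasma levels by LC-MS/MS; bioavailability computed against the 5 mg/kg intravenous arm.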

[27] = Drug uptake in Sprague-Dawley rat plasma at 30 mg/kg, po after 1 hr by LC-MS/MS analysis; format: ADME, organism-based
Summary of the method: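 SD rats, single oral gavage 30 mg/kg, n = 3; plasma and brain drug levels taken 1 h after dosing, measured by LC-MS/MS.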

| SMILES | Activity [1] | Activity [2] | Activity [3] | Activity [4] | Activity [5] [%] | Activity [6] [%] | Activity [7] [%] | Activity [8] [%] | Activity [9] | Activity [10] [cm] | Activity [11] [cm] | Activity [12] [cm] | Activity [13] | Activity [14] | Activity [15] | Activity [16] | Activity [17] | Activity [18] | Activity [19] | Activity [20] | other results |
| --- | --- | --- | --- | --- | --- | --- | --- | --- | --- | --- | --- | --- | --- | --- | --- | --- | --- | --- | --- | --- | --- |
| Cl.Oc1c(Cl)cc(Cl)c2ccc(-c3cc4cc5c(cc4[nH]3)OCO5)nc12 | Non-Toxic | Non-Toxic | Non-Toxic | Non-Toxic | 38 | 37.6 | 17 | 16.3 | Non-Toxic | 15 | 65.5 | 473.5 | Non-Toxic | Non-Toxic | Non-Toxic | Non-Toxic | Non-Toxic | Non-Toxic | Non-Toxic | Non-Toxic | Activity [21]: Non-Toxic |
| Cl.Oc1ccc2[nH]c(-c3ccc4c(Cl)cc(Cl)c(O)c4n3)cc2c1 | Non-Toxic | Non-Toxic | Non-Toxic | Non-Toxic | 39.6 | 36.5 | 30.6 | 24.3 | Non-Toxic | 22.1 | 71.3 | 533.3 | Non-Toxic | Non-Toxic | Non-Toxic | Non-Toxic | Non-Toxic | Non-Toxic | Non-Toxic | Non-Toxic | C0 [22]: 4930 ng/mL; AUC(0-t) [23]: 2110 ng·h/mL; MRT last [24]: 0.38 h; half-life [25]: 3.58 h; MRT last [26]: 2.53 h; concentration at 1 h [27]: 902 ng/g; Activity [21]: Non-Toxic |
